Assay [1] in a line: reduced viability of SK-BR-3 breast cancer cells – cell-based, 24 h, human, pilot screen (AID 572).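 Further: compound exposure lasted between 18 and 24 h rather than exactly 24 h; 100% = carrier-treated control wells.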 The settings on record: SK-BR-3 viability, CellTiter-Glo luminescence, at 10 µM, stronger effect = lower value. A general note: ATP-based viability assays read luminescence as a measure of living cells.
Assay [2] can be described thus: HUVEC growth inhibition – cell-based, human, primary screen (AID 575;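 active means viability at or below 30% in both replicate assays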;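 further: 100% = median of untreated cell wells with 0.1% DMSO on each plate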). The settings on record: HUVEC proliferation, CellTiter-Glo luminescence, 72 h; at 10 µM; stronger effect = lower value. In short, it runs like this: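 Material: primary human umbilical vein endothelial cells / Schedule: 72 h exposure, 37 °C, 5% CO2, 30 min RT equilibration / Signal: ATP-based CellTiter-Glo luminescent read / Read-out basis: percent of median DMSO-control luminescence / Control set: 32 DMSO-only cell-control wells (high), 32 MePR drug-control wells (low) per plate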

The nature of assay [3]: H69AR cell proliferation blockers – human, duplicate replicates, primary screen (AID 580;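 active means viability at or under a set limit in both replicates, limit being median viability minus 3 SD, cut at about 48% in these data, passing the limit was not always enough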;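 further: 100% = mean luminescence of untreated wells and 0% = no signal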). The settings on record: H69AR lung tumor cells viability, ATP luminescence, 72 h; at 10 µM; stronger effect = lower value.
Assay [4] is described as follows: MRP1 drug-resistance reversers in H69AR cells – cell-based, doxorubicin co-treatment, pilot screen (AID 601;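 active means viability loss from added drug above about 55%, and viability with drug at most 40%, in both replicates, limit read from the data, passing the limit was not always enough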). The settings on record: CellTiter-Glo, 72 h, at 10 µM; for differential viability (reversal): stronger effect = higher value.
Assay [5] in a line: yeast transport mutant growth inhibition pilot in 384-well plates, post-Golgi transport modulator project (AID 636; in the data active means inhibition above about 31%). The settings on record: absorbance 615 nm, about 18 h, stronger effect = higher value.
A short description of assay [6]: growth suppression of yeast trafficking mutant, preliminary HTS, modulators of trafficking downstream of Golgi apparatus project, 1536-format plate, OD 615 nm (AID 637; in the data active means inhibition above about 30%). The settings on record: yeast transport mutant growth, absorbance 615 nm, 18 h; stronger effect = higher value.
Where [7] appears, read: H69AR cells + 2 uM doxorubicin, measured here: viability with 2 uM doxorubicin, stronger effect = lower value.
Where [8] appears, read: H69AR cells, compound alone cytotoxicity.

Structures are written as SMILES. Calls of active or inactive are those of the source.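 How the source made its calls, unless noted: active means viability at or below 10% of carrier control in both of two separate runs; inconclusive means viability at or below 10% in only one of the two runs; inactive means the rest.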

Consider 19 compounds from PubChem BioAssay.

What is called viability is a read-out of living cells in per cent, often relative to untreated cells. In general, inhibition refers to the change of the read-out against control, counted positive when it falls. For `CC(=O)SCCC(=O)Nc1ccccc1`, the viability in assay [1] was 88% (inactive); in assay [2], 87.2% (inactive); in assay [3], 92.5% (inactive); in assay [4] (setting [7]), 87.3%; in assay [4] (setting [8]) it was 92.5%. Also, the differential viability (reversal) in assay [4] (H69AR cells + 2 uM doxorubicin) is 5.22% (inactive). The inhibition is -7.12% (inactive) in assay [5] and 0.81% (inactive) in assay [6].

`O=C(CN1CCN(c2nc(-c3ccc(F)cc3)cs2)CC1)NCc1ccc2c(c1)OCO2`: the viability was 175% (inactive) in assay [1]; 69% (inactive) in assay [2]; 91.2% (inactive) in assay [3]; 75.2% in assay [4] (setting [7]); 91.2% in assay [4] (setting [8]). Besides, the differential viability (reversal) in assay [4] (H69AR cells + 2 uM doxorubicin) is 15.9% (inactive). Moreover, the inhibition was -6.49% (inactive) in assay [5] and 13.5% (inactive) in assay [6].

As to `O=c1c2[nH]c3ccc(Cl)cc3c2ncn1Cc1ccccn1`, the viability in assay [1] is 94% (inactive); in assay [2], 107% (inactive); in assay [3], 101% (inactive); in assay [4] (setting [7]), 87.9%; in assay [4] (setting [8]), 101%. Moreover, the differential viability (reversal) in assay [4] (H69AR cells + 2 uM doxorubicin) was 13.4% (inactive). In addition, the inhibition is -3.33% (inactive) in assay [5] and -3.27% (inactive) in assay [6].

As to `CCC(=O)Nc1cc(Cl)ccc1N1CCN(C(=O)CC)CC1`, the viability in assay [1] is 70% (inactive); in assay [2], 92.6% (inactive); in assay [3], 88.5% (inactive); in assay [4] (setting [7]) it was 85%; in assay [4] (setting [8]), 88.5%. The differential viability (reversal) in assay [4] (H69AR cells + 2 uM doxorubicin) was 3.43% (inactive). Moreover, the inhibition is -4.66% (inactive) in assay [5] and 0.73% (inactive) in assay [6].

With `CC(CN1c2ccccc2Sc2ccccc21)N(C)C` (configuration not stated), the viability in assay [1] is 88% (inactive); in assay [2] it was 62.9% (inactive); in assay [3], 92.2% (inactive); in assay [4] (setting [7]) it was 87.7%; in assay [4] (setting [8]) it was 92.2%. Besides, the differential viability (reversal) in assay [4] (H69AR cells + 2 uM doxorubicin) was 4.55% (inactive). Further, the values for the inhibition in assay [5] and in assay [6] were -2.73% (inactive) and -1.67% (inactive), respectively.

Take `COc1cccc(NC(=O)C2CCCN2C(=O)Nc2cccc(F)c2)c1` (configuration not stated): the viability in assay [1] is 96% (inactive); in assay [2], 103% (inactive); in assay [3], 103% (inactive); in assay [4] (setting [7]), 94%; in assay [4] (setting [8]), 103%. Moreover, the differential viability (reversal) in assay [4] (H69AR cells + 2 uM doxorubicin) was 8.87% (inactive). Moreover, the inhibition in assay [5] was -3.7% (inactive); in assay [6] it was -3.06% (inactive).

Take `O=C(CSc1ccc(-c2ccccc2)nn1)N1CCOCC1`: the viability in assay [1] was 94% (inactive); in assay [2], 105% (inactive); in assay [3], 95.2% (inactive); in assay [4] (setting [7]), 82%; in assay [4] (setting [8]), 95.2%. For the same compound, the differential viability (reversal) in assay [4] (H69AR cells + 2 uM doxorubicin) is 13.2% (inactive). For the same compound, the values for the inhibition in assay [5] and in assay [6] were -6.44% (inactive) and -4.73% (inactive), respectively.

In the case of `CN(C(=O)C1CCCO1)c1nnc(-c2ccncc2)s1` (configuration not stated), the viability in assay [1] was 81% (inactive); in assay [2], 111% (inactive); in assay [3] it was 100% (inactive); in assay [4] (setting [7]), 92.7%; in assay [4] (setting [8]) it was 100%. Moreover, the differential viability (reversal) in assay [4] (H69AR cells + 2 uM doxorubicin) is 7.37% (inactive). The results for the inhibition in assay [5] and in assay [6] were -3.24% (inactive) and -1.82% (inactive), respectively.

Turning to `CCCCN(Cc1cc2cc(OC)ccc2[nH]c1=O)C(=O)c1ccccn1`, the viability is 102% (inactive) in assay [1]; 98% (inactive) in assay [2]; 102% (inactive) in assay [3]; 95% in assay [4] (setting [7]); 102% in assay [4] (setting [8]). Besides, the differential viability (reversal) in assay [4] (H69AR cells + 2 uM doxorubicin) is 6.81% (inactive). In addition, the inhibition was -5.14% (inactive) in assay [5] and -3.82% (inactive) in assay [6].

On to `Cc1cc(C(=O)Nc2cccnc2)no1`, for which the viability is 99% (inactive) in assay [1]; 101% (inactive) in assay [2]; 98.3% (inactive) in assay [3]; 98% in assay [4] (setting [7]); 98.3% in assay [4] (setting [8]). Also, the differential viability (reversal) in assay [4] (H69AR cells + 2 uM doxorubicin) is 0.295% (inactive). The inhibition in assay [5] was 3.78% (inactive); in assay [6], -2.18% (inactive).

Consider `CC(C)N(Cc1nc(-c2ccc(Cl)cc2)no1)C(=O)CN(C)S(=O)(=O)c1ccc(Cl)cc1`, for which the viability is 95% (inactive) in assay [1]; 66.3% (inactive) in assay [2]; 78.7% (inactive) in assay [3]; 86.1% in assay [4] (setting [7]); 78.7% in assay [4] (setting [8]). Besides, the differential viability (reversal) in assay [4] (H69AR cells + 2 uM doxorubicin) was -7.31% (inactive). The figures for the inhibition in assay [5] and in assay [6] were -0.68% (inactive) and 1.29% (inactive), respectively.

`CCN(CC)CCn1c(OC)cc(=O)[nH]c1=O`: the viability is 93% (inactive) in assay [1]; 104% (inactive) in assay [2]; 101% (inactive) in assay [3]; 99.9% in assay [4] (setting [7]); 101% in assay [4] (setting [8]). Also, in assay [4] (H69AR cells + 2 uM doxorubicin), the differential viability (reversal) is 0.635% (inactive). Moreover, the values for the inhibition in assay [5] and in assay [6] were -10% (inactive) and -0.97% (inactive), respectively.

As for `Cc1ccc(N(C(C)C(=O)Nc2ccc(S(=O)(=O)N3CCOCC3)cc2)S(C)(=O)=O)cc1` (configuration not stated), the viability in assay [1] is 87% (inactive); in assay [2], 106% (inactive); in assay [3], 99.8% (inactive); in assay [4] (setting [7]) it was 106%; in assay [4] (setting [8]), 99.8%. Also, the differential viability (reversal) in assay [4] (H69AR cells + 2 uM doxorubicin) was -6.04% (inactive). The figures for the inhibition in assay [5] and in assay [6] were -6.3% (inactive) and -7.9% (inactive), respectively.

As for `COC(=O)c1cccc(S(=O)(=O)N2CCC(C)CC2)c1`, the viability in assay [1] was 100% (inactive); in assay [2] it was 105% (inactive); in assay [3] it was 93.8% (inactive); in assay [4] (setting [7]), 98.1%; in assay [4] (setting [8]), 93.8%. The differential viability (reversal) in assay [4] (H69AR cells + 2 uM doxorubicin) was -4.31% (inactive). The inhibition in assay [5] is 0.52% (inactive); in assay [6], -3.44% (inactive).

For `CCOC(=O)C1CCCN(C(=O)c2sc3nc(-c4ccccc4)cn3c2C)C1` (configuration not stated), the viability in assay [1] is 112% (inactive); in assay [2], 89.3% (inactive); in assay [3], 84.9% (inactive); in assay [4] (setting [7]), 82.9%; in assay [4] (setting [8]), 84.9%. In assay [4] (H69AR cells + 2 uM doxorubicin), the differential viability (reversal) is 1.98% (inactive). Further, the inhibition was -1.3% (inactive) in assay [5] and 15.9% (inactive) in assay [6].

Turning to `O=C(CN1CCCN(S(=O)(=O)c2ccc(F)cc2)CC1)Nc1ccccc1Br`, the viability was 84% (inactive) in assay [1]; 87.7% (inactive) in assay [2]; 76.3% (inactive) in assay [3]; 83.5% in assay [4] (setting [7]); 76.3% in assay [4] (setting [8]). For the same compound, in assay [4] (H69AR cells + 2 uM doxorubicin), the differential viability (reversal) was -7.18% (inactive). Besides, the inhibition in assay [5] was 1.17% (inactive); in assay [6] it was -1.48% (inactive).

Consider `CC1(C)CC(=O)C(C=NC(CCC(N)=O)C(=O)O)=C(O)C1` (configuration not stated), for which the viability in assay [1] was 96% (inactive); in assay [2], 96.5% (inactive); in assay [3] it was 91.9% (inactive); in assay [4] (setting [7]) it was 83.3%; in assay [4] (setting [8]), 91.9%. For the same compound, in assay [4] (H69AR cells + 2 uM doxorubicin), the differential viability (reversal) was 8.63% (inactive). Also, the results for the inhibition in assay [5] and in assay [6] were -8.22% (inactive) and 0.18% (inactive), respectively.

Turning to `CC(=O)Oc1cccc2c1C(=O)c1c(OC(C)=O)cc(C(=O)O)cc1C2=O`, the viability in assay [1] was 90% (inactive); in assay [2], 60.2% (inactive); in assay [3], 86.7% (inactive); in assay [4] (setting [7]), 86.4%; in assay [4] (setting [8]), 86.7%. In addition, the differential viability (reversal) in assay [4] (H69AR cells + 2 uM doxorubicin) was 0.27% (inactive). Also, the inhibition is 4.16% (inactive) in assay [5] and 7.17% (inactive) in assay [6].

Turning to `CCn1cc(C(=O)NC2CCc3ccccc32)c(=O)c2ccc(C)nc21` (configuration not stated), the viability in assay [1] was 77% (inactive); in assay [2] it was 84.3% (inactive); in assay [3], 81.6% (inactive); in assay [4] (setting [7]), 91.7%; in assay [4] (setting [8]), 81.6%. Moreover, the differential viability (reversal) in assay [4] (H69AR cells + 2 uM doxorubicin) was -10.2% (inactive). In addition, the results for the inhibition in assay [5] and in assay [6] were -0.13% (inactive) and 5.41% (inactive), respectively.
